Screens deposited in PubChem BioAssay by several laboratories.
Rows were chosen to be rich in hits. Some 4.9% of all compounds tested hit in one or more screens of this group.
HSF-1 act: HSF-1 activators, primary screen, NIH3T3-HGL cells, MG132 stress, luminescence, single point | NIH3T3-HGL HSF-1 luciferase reporter, 8 h; 100% = twice DMSO control signal | activation, % at 9 µM | 300,000 compounds, 1.7% hits;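 active means mean replicate activation of at least 50% with a set share of replicates each reaching 50%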;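 further: 0% = median of the neutral control wells and 100% = twice that signal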
CHT PAM: CHT positive allosteric modulators, primary screen, cell-based, membrane potential dye, choline EC20; High affinity choline transporter 1 (Homo sapiens), Q9GZV3; CHT-expressing cells; hits give high values; LV-AA mutant CHT in HEK293 cells; B-score at 10 µM; 310,000 compounds, 0.49% hits; AID 488977, 2010;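 active means initial fluorescence not abnormally high and integrated response B-score, plate-corrected, over 3 SD above library mean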
Lipid droplet: inhibitors of hepatocyte lipid droplet formation, primary screen, imaging, high-throughput imaging, BODIPY stain | AML12 mouse hepatocytes, oleate lipid droplets | inhibition, % at 6.5 µM | 240,000 compounds, 0.4% hits | AID 1656, 2009;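 active means lipid droplet intensity inhibited by at least 50%, with more than 500 cells counted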
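Assay system: AML12 hepatocytes (mouse) / Also added: 100 µM oleic acid challenge / Times: overnight treatment with compound plus oleate / Detection: high-content imaging of BODIPY-stained droplets and DAPI nuclei / Evaluation: % inhibition of lipid droplet signal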
HSF1 inhib: HSF1 inhibitors in luciferase reporter cells, primary screen, cell-based, NIH3T3, luminescence; NIH3T3-HGL HSE-luciferase, MG132-induced, luminescence 8 h; hits give low values; activity change, negative = inhibition, % at 7.5 µM (by protocol); 300,000 compounds, 0.77% hits;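 active means more than half of replicate wells show activity change below -50%, luminescence cut by over half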;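 further: luciferase reports HSF-1 transcriptional activity via heat shock element; 0% = median of DMSO wells and -100% = zero luminescence signal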
CHT block: inhibitors of human choline transporter CHT. 310,000 compounds, 0.86% hits. B-score at 10 µM. High affinity choline transporter 1 (Homo sapiens), Q9GZV3. CHT-expressing cells, membrane potential dye, choline response; hits give low values. AID 488975, 2010;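 active means B-score over 3 SD under the library average, and starting fluorescence ratio not unusually high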;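 further: choline stimulus applied at its EC90 after an EC20 pre-addition; B-score computed on integrated fluorescence ratio after choline addition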
PHOSPHO1 block: PubChem AID 1565 | Phosphoethanolamine/phosphocholine phosphatase (Homo sapiens), Q8TCT1 | recombinant PHOSPHO1, absorbance phosphatase assay | inhibition, % at 13.3 µM | 290,000 compounds, 1.1% hits; in the data active means inhibition above about 60%
Target sequence (Q8TCT1 whole entry, looked up): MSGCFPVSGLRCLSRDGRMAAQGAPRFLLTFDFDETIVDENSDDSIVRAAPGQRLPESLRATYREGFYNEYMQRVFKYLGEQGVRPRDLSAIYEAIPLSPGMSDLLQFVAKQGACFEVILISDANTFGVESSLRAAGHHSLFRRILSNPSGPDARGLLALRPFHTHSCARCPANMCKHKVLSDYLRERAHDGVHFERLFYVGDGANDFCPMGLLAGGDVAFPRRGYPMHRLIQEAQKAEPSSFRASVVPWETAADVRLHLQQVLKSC
* marks the source's active call; other numbers are inactive results; i = inactive; . = no result shown.

SMILES | HSF-1 act | CHT PAM | Lipid droplet | HSF1 inhib | CHT block | PHOSPHO1 block
COc1ccccc1N(C)S(=O)(=O)c1ccc(C(=O)NC(C)c2ccccc2)cc1 (stereo not given) | -74 | i | -24 | -67* | i | 14
O=C(/C=C/c1ccccc1Cl)Nc1cccnc1 | 58* | i | 8 | 28 | i | 24
O=C(Cc1ccc(Cl)cc1)Nc1ccc(N2CCN(C(=O)c3ccco3)CC2)c(Cl)c1 | -2 | i | -1 | -6 | i | -7
O=C(Cc1ccccc1)NNC(=S)NC(=O)c1cccs1 | 9 | i | -4 | 3 | i | 86*
O=C(Nc1ccc2c(c1)OCO2)c1cc2ncc(Br)cn2n1 | 6 | . | 69* | -1 | . | 11
Cn1nc(C(F)(F)F)c(C(=O)Nc2ccc(F)cc2F)c1Sc1ccc(C(F)(F)F)cc1 | 18 | i | . | -1 | i | -5
CSc1ncccc1C(=O)OCc1ccccc1 | 58* | i | . | 28 | i | -3
COC(=O)c1ccc2nc(-c3ccc(S(C)(=O)=O)cc3)cn2c1 | 8 | i | . | 7 | i | 37
O=C1/C(=C/c2ccc(Cl)cc2)SC(=S)N1CCC(=O)N1CCCCC1CCO (stereo not given) | 14 | i | -12 | 3 | i | -1
O=C(N/N=C/c1c[nH]c2ccc(Br)cc12)c1ccn(Cc2ccc(Cl)cc2)n1 | 15 | i | . | 12 | i | 62*
CCCc1nc(SCC(=O)Nc2cc(C)on2)c2ccccc2n1 | 106* | i | . | 54 | i | -6
Cc1ccc(/C=C2/SC(=S)N(c3ccc(S(=O)(=O)Nc4nccs4)cc3)C2=O)cc1 | 7 | i | -2 | 1 | i | 32
COc1cc2c(C(=O)NCCCN3CC(C)CC(C)C3)cn(CC(C)C)c(=O)c2cc1OC (stereo not given) | -6 | i | . | -6 | -5.8* | -7
O=C(NC1CCCCC1)C(c1ccccn1)N(C(=O)Cc1cccs1)c1ccc(Cl)cc1 (stereo not given) | 35 | i | . | -3 | i | 32
Cc1c(CN2CCN(C)C(CCO)C2)[nH]c2c(Cl)cccc12 (stereo not given) | 12 | i | 5 | -7 | i | 34
CSc1cccc(NC(=O)c2sc3nc4n(c(=O)c3c2C)CCC4)c1 | 64* | i | 0 | 44 | i | -16
CCN1C(=O)[C@H]2[C@@H](c3ccc(-c4cc(C(C)=O)cs4)cc3)N3CCC[C@@]3(C(=O)OC)[C@H]2C1=O | . | i | . | . | i | .
Cc1ccc(S(=O)(=O)NC2c3cccc4cccc(c34)C2Sc2nncn2C)cc1 (stereo not given) | 67* | i | -1 | 19 | i | -16
CN(CCO)c1nc(N)c(C#N)c(CC#N)c1C#N | 23 | i | 4 | 3 | i | 43
N#Cc1ccc(N=c2ssnc2Cl)cc1 | -16 | i | . | 0 | i | -88
CN(C(=O)c1ccccc1Cl)c1ccccc1C(=O)NCc1ccccc1 | 4 | i | -5 | -3 | i | 61*
CN(C)/C(CN1CCN(C=O)CC1)=C1\N=C(c2ccccc2)OC1=O | 4 | i | . | -7 | i | 28
N#Cc1c(SCc2ccccc2)sc(C(=O)c2ccccc2)c1N | 22 | i | 6 | -2 | i | 73*
COc1ccc2cc(CCNS(=O)(=O)c3ccc(NC(C)=O)cc3)c(=O)[nH]c2c1 | 9 | i | 2 | 2 | i | 14
CCOC(=O)C1=C(C)N(CCC(=O)O)C(=O)NC1c1ccccc1Cl (stereo not given) | -82 | i | . | -77* | i | .
SMILES | HSF-1 act | CHT PAM | Lipid droplet | HSF1 inhib | CHT block | PHOSPHO1 block
Nc1c(C(=O)Nc2nc3ccccc3s2)sc2nc(-c3cccs3)ccc12 | -7 | i | . | -11 | i | 30
Cn1c2ccccc2c2cc(/C=N/NC(=O)c3cc(O)ccc3O)ccc21 | -1 | i | 9 | -6 | i | 0
O=C(NNC(=S)Nc1cccc2ccccc12)c1cccc(Br)c1 | 35 | i | 5 | 17 | i | 64*
O=C(O)c1cc(-c2ccc3ccccc3n2)nc2ccccc12 | 20 | i | 5 | 1 | i | 9
COc1ccccc1OCC(=O)Nn1c(=S)[nH]c2ncccc2c1=O | -3 | i | 10 | -2 | i | 9
Cc1ccc2cccc(NS(=O)(=O)c3ccccc3)c2n1 | 140* | i | -23 | 137 | i | 20
CC(=O)Nc1ccc(/C=N/Nc2nc3ccccc3[nH]2)cc1 | 128* | i | -6 | 88 | i | -52
Cc1ccc(NC(=O)c2ccccc2O)cc1 | 82* | i | 20 | 41 | i | -8
CN(C)/C=C/C(=O)c1cccc(Oc2ncccn2)c1 | 72* | i | 0 | 49 | i | 30
CS(=O)(=O)N1CCCC(C(=O)NCc2ccccc2Cl)C1 (stereo not given) | 16 | i | -5 | -5 | i | 7
CCCCc1ccccc1NC(=S)NC1CCCC1 | 4 | i | -42 | -1 | i | 6
Nn1c(SCc2ccc([N+](=O)[O-])cc2)nc2ccccc2c1=O | 55* | i | 2 | 20 | i | -1
CCN(CC)C(=O)Cn1cc(S(=O)(=O)CC(=O)N2CC(C)OC(C)C2)c2ccccc21 (stereo not given) | -8 | i | -6 | -1 | i | 25
Cc1nc2cc(-c3ccc(Br)cc3)[nH]n2c(=O)c1Cl | 1 | i | -1 | 15 | i | 29
COc1cc(C=O)c(Br)cc1OC1CCCC1 | -12 | i | 9 | -4 | i | 21
COc1ccc(OC)c(NC(=O)c2nc(S(=O)(=O)Cc3ccccc3)ncc2Cl)c1 | -95 | i | -1 | -94* | i | -2
COc1ccc(-n2c(SCC(=O)Nc3ccc(Br)cc3)nc(O)cc2=O)cc1 | 4 | i | -1 | 1 | i | 46
CS(=O)(=O)N(CC(=O)N1CCN(Cc2ccccc2)CC1)c1ccc(F)cc1 | 14 | i | 0 | 1 | i | .
